Assay [1] can be described thus: Antiplatelet activity against washed rabbit platelet assessed as inhibition of arachidonic acid-induced platelet aggregation at 100 ug/ml preincubated for 3 mins by turbidimetric method. More on the design: scale not given: the % may be the effect or the level left. Type of assay: functional, Oryctolagus cuniculus. In a few lines: (§1)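 Washed rabbit platelets from EDTA-anticoagulated platelet-rich plasma, 4.5×10^8/ml in Tyrode solution with 0.35% BSA, stirred at 1200 rpm at 37°. Turbidimetric read-out; % aggregation as means ± S.E. (n=3), Student's t test versus DMSO control.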

The nature of assay [2]: Antiplatelet activity against washed rabbit platelet assessed as inhibition of thrombin-induced platelet aggregation at 100 ug/ml preincubated for 3 mins by turbidimetric method. More on the design: scale not given: the % may be the effect or the level left. In kind it is functional, Oryctolagus cuniculus. The method, boiled down:
as §1

Assay [3] can be described thus: Antiplatelet activity against washed rabbit platelet assessed as inhibition of collagen-induced platelet aggregation at 100 ug/ml preincubated for 3 mins by turbidimetric method. More on the design: scale not given: the % may be the effect or the level left. In kind it is functional, Oryctolagus cuniculus. In a few lines: as §1
The nature of assay [4]: Antiplatelet activity against washed rabbit platelet assessed as inhibition of platelet activating factor-induced platelet aggregation at 100 ug/ml preincubated for 3 mins by turbidimetric method. On the set-up: scale not given: the % may be the effect or the level left. Type of assay: functional, Oryctolagus cuniculus. The method, boiled down: as §1
A short description of assay [5]: Antiplatelet activity against washed rabbit platelet assessed as inhibition of collagen-induced platelet aggregation at 50 ug/ml preincubated for 3 mins by turbidimetric method. In kind it is functional, Oryctolagus cuniculus. On the set-up: scale not given: the % may be the effect or the level left. The method, boiled down:
as §1

Assay [6] in a line: Antiplatelet activity against washed rabbit platelet assessed as inhibition of platelet activating factor-induced platelet aggregation at 50 ug/ml preincubated for 3 mins by turbidimetric method. Type of assay: functional, Oryctolagus cuniculus. On the set-up: scale not given: the % may be the effect or the level left. The method, boiled down: as §1
Assay [7] in a line: Antiplatelet activity against washed rabbit platelet assessed as inhibition of arachidonic acid-induced platelet aggregation at 20 ug/ml preincubated for 3 mins by turbidimetric method. In kind it is functional, Oryctolagus cuniculus. On the set-up: scale not given: the % may be the effect or the level left. In a few lines: as §1
Assay [8] in a line: Antiplatelet activity against washed rabbit platelet assessed as inhibition of collagen-induced platelet aggregation at 20 ug/ml preincubated for 3 mins by turbidimetric method. Type of assay: functional, Oryctolagus cuniculus. In a few lines:
as §1

The nature of assay [9]: Antiplatelet activity against washed rabbit platelet assessed as inhibition of collagen-induced platelet aggregation at 10 ug/ml preincubated for 3 mins by turbidimetric method. Type of assay: functional, Oryctolagus cuniculus. The method, boiled down: as §1
Assay [10] can be described thus: Antiplatelet activity against washed rabbit platelet assessed as inhibition of collagen-induced platelet aggregation at 5 ug/ml preincubated for 3 mins by turbidimetric method. In kind it is functional, Oryctolagus cuniculus. In a few lines: as §1
A short description of assay [11]: Antiplatelet activity against washed rabbit platelet assessed as inhibition of collagen-induced platelet aggregation at 2 ug/ml preincubated for 3 mins by turbidimetric method. Type of assay: functional, Oryctolagus cuniculus. The method, boiled down:
as §1

The nature of assay [12]: (§2) Antiplatelet activity against washed rabbit platelet assessed as inhibition of arachidonic acid-induced platelet aggregation preincubated for 3 mins by turbidimetric method. Type of assay: functional, cell-based. The note with it: Oryctolagus cuniculus. The method, boiled down:
(§3)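 Washed rabbit platelets, 4.5×10^8/ml in Tyrode–0.35% BSA, stirred at 1200 rpm at 37°. Compound preincubated 3 min (final DMSO 0.5%) before arachidonic acid 100 μM. Aggregation read turbidimetrically. Percent inhibition across concentrations given as means ± S.E. (n=3); IC50 taken from the concentration–response curve.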

For assay [13], the system named is Platelet. The assay is described as §2. The note with it: Oryctolagus cuniculus. Type of assay: functional, cell-based. In a few lines: as §3
Assay [14] is described as follows: Antiplatelet activity against washed rabbit platelet assessed as inhibition of arachidonic acid-induced platelet aggregation at 5 ug/ml preincubated for 3 mins by turbidimetric method; values are per cent of control.
Assay [15] is described as follows: Antiplatelet activity against washed rabbit platelet assessed as inhibition of arachidonic acid-induced platelet aggregation at 50 ug/ml preincubated for 3 mins by turbidimetric method; values are per cent of control.
A short description of assay [16]: Antiplatelet activity against washed rabbit platelet assessed as inhibition of arachidonic acid-induced platelet aggregation at 10 ug/ml preincubated for 3 mins by turbidimetric method; values are per cent of control.

The source of these data is ChEMBL document CHEMBL1148061, “Antiplatelet aggregation principles of Dendrobium loddigesii” (J Nat Prod, 1994).

Structures are written as SMILES.

Regarding `COc1cc(O)cc2ccc3cccc(O)c3c12` [MOSCATIN], the Activity in [1] is on record as 0%; in [2], 41%; in assay [3] it was 0%; in assay [4], 24.7%; in assay [5], 0%; in assay [6], 72.1%. The Activity in [7] was 0%; in [13] it was “Dose-dependent effect”. For the same compound, the aggregation is given as 19.6% in assay [8], 42.3% in assay [9], 58.4% in [10] and 78.5% in assay [11]. Also, the IC50 in assay [12] was found to be 37.2 µM. Also, the “level, % of control” value in assay [14] is on record as 87.6%; in assay [15] it was 0%; in assay [16], 22.8%.

`COc1cc(CCc2cc(OC)c(OC(C)=O)c(OC)c2)ccc1OC(C)=O` [MOSCATILIN DIACETATE]: the Activity was 0% in assay [1]; 93.4% in [2]; 12.8% in assay [3]; 36% in assay [4]; 0% in [7]; “Dose-dependent effect” in assay [13]. Also, the half-maximal inhibitory concentration (IC50) in assay [12] stood at 11.2 µM. In addition, the level, % of control in assay [14] is 33.9%; in assay [16], 0%.

As for `COc1cc(CCc2cc(OC)c(O)c(OC)c2)ccc1O` [MOSCATILIN], the Activity in [1] worked out at 0%; in assay [2] it was 85.3%; in [3] it was 0%; in [4], 24.7%; in [5], 0%; in assay [6] it was 72.1%. The values for the Activity in assay [7] and in assay [13] were 36.4% and “Dose-dependent effect”, respectively. In addition, the aggregation worked out at 19.6% in [8], 42.3% in assay [9], 58.4% in [10] and 78.5% in assay [11]. In addition, the IC50 in assay [12] was determined as 61.8 µM. Also, the “level, % of control” value in assay [14] was determined as 78.7%; in [15], 0%; in assay [16], 52%.
